Many of the other results were omitted from the sample, so hits are more common in it than they were.
Insulin prom act: TRM-6 insulin promoter activation. TRM-6 cells (human fetal islet line), insulin promoter eGFP reporter, imaging; plate-scaled: unstimulated 0, stimulated control 100. activation, % at 2 µM. 0.81% of 130,000 active. AID 1296;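 active means activation at 2 µM above a set limit, confirmed on inspection of the cell images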;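 further: share of cells whose green reporter signal exceeds an intensity cutoff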
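Material: TRM-6 insulin promoter–eGFP reporter cells. Buffer or medium: Low-glucose (5.5 mM) medium with tamoxifen. Probe or stimulus: tamoxifen at 0.75 µM added at seeding for reporter induction. Times: tamoxifen pre-incubation 15 h overnight, then compound exposure 48 h at 37 °C. Detection: high-content imaging of fixed cells with Hoechst nuclear stain.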
* = called active by the depositor.

`CCCCN(C(=O)Cn1nnc2ccccc21)C(C(=O)NCCOC)c1ccccc1` (configuration not stated) gave Insulin prom act 219.
For CCCCCCOC(=O)Nc1ccc(S(=O)(=O)Nc2cccc([N+](=O)[O-])c2)cc1 the results were Insulin prom act 7.
Screening Cn1c(N)c(C(=O)COC(=O)c2ccc(Cl)nc2)c(=O)n(C)c1=O returned Insulin prom act -7.
`CCSCc1nnc(SCC(=O)Nc2cccc(SC)c2)n1C` gave Insulin prom act 425*.
`CN(C)/C=C(/C#N)C(=O)c1cccc(Oc2ccc(C(C)(C)C)cc2)c1` gave Insulin prom act 4.
C=C(C)CC1(NC(C)c2ccccc2)CCCCC1 (configuration not stated) was read as Insulin prom act 7.
Screening CCOC(=O)CSc1ccc(S(=O)(=O)N(C)C2CCCCC2)cc1[N+](=O)[O-] returned Insulin prom act -3.
Screening CCOC(=O)C1=C(CSc2nc(-c3ccccc3)ccc2C#N)OC(N)=C(C#N)C1c1ccc(OC)cc1 (configuration not stated) returned Insulin prom act 84*.
For CC(C)c1ccc(NC2(C#N)C(=O)Nc3ccccc32)cc1 (configuration not stated) the results were Insulin prom act 81*.
O=c1c(/C=C(\O)c2ccc(F)cc2)nc2ccccc2n1-c1ccccc1 was read as Insulin prom act 128*.
For CCN(CC)S(=O)(=O)c1ccc(NC2c3ncccc3C(=O)N2Cc2ccccc2)cc1 (configuration not stated) the results were Insulin prom act 7.
N/C(=N\OC(=O)CCc1ccccc1)c1ccc(Br)cc1 was read as Insulin prom act 10.
COc1ccc(/C=C2\C(=O)NCC(=O)N2Cc2ccccc2)cc1 was read as Insulin prom act -9.
For CCOC(=O)c1c(NC(=O)CN2CCOCC2)sc2c1CCCC2=O the results were Insulin prom act -10.
O=C(CSCc1ccccc1)N1CCN(c2ccccc2)CC1 was read as Insulin prom act 118.
`CCOc1ccc(C(=O)NCC(=O)OCc2c(F)cccc2Cl)cc1` gave Insulin prom act 193.
Screening Cc1sc(NC(=O)CN2CCOCC2)c(C(=O)c2ccccc2)c1C returned Insulin prom act 75*.
Screening O=C(c1cccnc1)N1CCN(C(=O)c2cccs2)CC1 returned Insulin prom act 456*.
O=C(CSCc1ccccc1)N/N=C/c1cc2c(cc1Br)OCO2 was read as Insulin prom act 0.
`CC(Cc1ccccc1)C(=O)NCc1ccncc1` (configuration not stated) gave Insulin prom act -5.
`CC1CCc2cc(F)ccc2N1C(=O)CCl` (configuration not stated) gave Insulin prom act 7.
COc1ccc(/C=N/NC(=O)CC2N=C(Cc3ccccc3)NNC2=O)cc1OC (configuration not stated) was read as Insulin prom act 7.
O=C(NC1CC2CCC(C1)N2C(=O)NCc1ccccc1)NC12CC3CC(CC(C3)C1)C2 (configuration not stated) was read as Insulin prom act -3.
`Cc1cccc2cncc(OCc3nnc(SC(F)F)n3C)c12` gave Insulin prom act 7.
For COCc1cc(C)c2c(N)c(C#N)sc2n1 the results were Insulin prom act -4.
O=C(Nc1cccc(C(F)(F)F)c1)c1ccccc1NC(=O)C1CCCCC1 was read as Insulin prom act -4.
`COc1ccc(N(CC(=O)Nc2ccccc2C(=O)NCCc2ccccc2)S(C)(=O)=O)cc1OC` gave Insulin prom act 0.
`Cc1ccc(NC(=O)CSc2nnc(-c3cccnc3)s2)cc1` gave Insulin prom act 9.
For CC(=O)N(c1ccc2oc(=O)sc2c1)S(=O)(=O)c1cccs1 the results were Insulin prom act 0.
Screening O=C(N/N=C\c1ccc(-c2ccc([N+](=O)[O-])cc2)o1)c1ccc2c(c1)OCO2 returned Insulin prom act -3.
For Cc1ccc(C(=O)N/C(N)=N/c2nc3ccccc3o2)cc1 the results were Insulin prom act -4.
Screening CCOc1ccc(N=C(NN)c2ccc3ccccc3n2)cc1 returned Insulin prom act 3.
For C/C(=N\NC(=O)CSc1nc(C)cc(C)n1)c1cccs1 the results were Insulin prom act -3.
`Cc1cccc(/C(N)=N/OC(=O)C23CC4CC(CC(C4)C2)C3)c1` gave Insulin prom act 0.
Screening O=C(NCc1ccco1)c1ccc(-c2ccccc2Cl)o1 returned Insulin prom act -7.
For O=[N+]([O-])c1ccc(COc2ccccc2/C=N/O)cc1 the results were Insulin prom act 529*.
N#CCC(=O)N1CCN(C=O)CC1 was read as Insulin prom act 5.
Cc1cc([N+](=O)[O-])nn1CCCC(=O)NC(C)c1ccccc1 (configuration not stated) was read as Insulin prom act -7.
Screening Cc1ccc(CSCCNC(=O)/C=C/c2ccc(Cl)cc2)cc1 returned Insulin prom act 3.
Screening COc1ccc2cnn(CCOc3cc(C)ccc3C(C)C)c(=O)c2c1OC returned Insulin prom act -6.
Cc1ccc(NC(=O)CSc2nnc(CCCCCNC(=O)OC(C)(C)C)o2)c(C)c1 was read as Insulin prom act 0.
`CC(C)CCN1CCN(Cc2cccc3cccnc23)CC1CCO` (configuration not stated) gave Insulin prom act 6.
Cn1c(Cn2c(=O)sc3ccccc32)nnc1SCC(=O)Nc1ccccc1 was read as Insulin prom act 12.
For Cc1cccc2cc(CN(Cc3ccco3)C(=O)c3cccs3)c(=O)[nH]c12 the results were Insulin prom act -3.
Screening Cc1nn(C)c(C)c1/C=N/N=C1\CCC2C3CCc4cc(O)ccc4C3CCC12C (configuration not stated) returned Insulin prom act 91*.
Cc1c(Cl)c([N+](=O)[O-])nn1CC(=O)NC12CC3CC(CC(C3)C1)C2 was read as Insulin prom act 4.
CNC(=O)CSCc1c(F)cccc1Cl was read as Insulin prom act -81.
Screening CC(C)Nc1nc(NC(C)C)nc(N(C#N)CCOc2ccc(Cl)cc2Cl)n1 returned Insulin prom act 0.
`O=C(COc1ccc(Cl)cc1Cl)NNC(=S)NCc1ccco1` gave Insulin prom act 167.
For NNC(=O)c1cnn(Cc2ccccc2)c1N the results were Insulin prom act -29.
For O=C(/C=C/c1ccc(N2CCC(c3ccccc3)=N2)cc1)c1ccccc1 the results were Insulin prom act 456*.
c1csc(C2CCCN2c2nc3nonc3nc2NC2CC2)n1 (configuration not stated) was read as Insulin prom act 0.
Screening S=C(Nc1cccc(Cl)c1)N1CCN(Cc2ccccc2)CC1 returned Insulin prom act -3.
CCc1c(C)nc(N)n2c(SCC(=O)N3CCCC(C)C3)nnc12 (configuration not stated) was read as Insulin prom act 182*.
CCC(=O)N1CCN(c2ccc(NC(=O)c3ccc(-c4ccccc4)cc3)cc2)CC1 was read as Insulin prom act -3.
`COc1ccc(CCNC(=O)c2ccc(-c3ccc([N+](=O)[O-])cc3Cl)o2)cc1` gave Insulin prom act -100.
For Cn1cc([N+](=O)[O-])c(C(=O)N/N=C/c2ccc3c(c2)OCO3)n1 the results were Insulin prom act -78.
Screening CCNC(=O)NC(=O)C(C)OC(=O)C1CCN(S(=O)(=O)c2ccc(C)c(C)c2)CC1 (configuration not stated) returned Insulin prom act 108.
Screening CCOC(=O)CN1C(c2ccccc2O)Nc2ccc(Br)cc2C1c1ccccc1 (configuration not stated) returned Insulin prom act 0.
